A selection: hits, their analogues and other compounds. The true share with any hit is near 3.5%.
SIAE inh: human SIAE inhibitors, primary screen, biochemical, fluorescence polarization, FP-Rh probe, 1536-well HTS; Sialate O-acetylesterase (Homo sapiens), Q9HAT2; SIAE FP-Rh probe binding; actives 0.69% (n = 370,000); AID 1053197, 2014; inhibition, % at 9.66 µM;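 active means inhibition above a cutoff: mean of compounds within the control limits plus 3 SD of those, cut at about 17% in these data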;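 further: 0% = plate median of compound wells and 100% = probe without SIAE protein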
Target sequence (Q9HAT2 whole entry, looked up): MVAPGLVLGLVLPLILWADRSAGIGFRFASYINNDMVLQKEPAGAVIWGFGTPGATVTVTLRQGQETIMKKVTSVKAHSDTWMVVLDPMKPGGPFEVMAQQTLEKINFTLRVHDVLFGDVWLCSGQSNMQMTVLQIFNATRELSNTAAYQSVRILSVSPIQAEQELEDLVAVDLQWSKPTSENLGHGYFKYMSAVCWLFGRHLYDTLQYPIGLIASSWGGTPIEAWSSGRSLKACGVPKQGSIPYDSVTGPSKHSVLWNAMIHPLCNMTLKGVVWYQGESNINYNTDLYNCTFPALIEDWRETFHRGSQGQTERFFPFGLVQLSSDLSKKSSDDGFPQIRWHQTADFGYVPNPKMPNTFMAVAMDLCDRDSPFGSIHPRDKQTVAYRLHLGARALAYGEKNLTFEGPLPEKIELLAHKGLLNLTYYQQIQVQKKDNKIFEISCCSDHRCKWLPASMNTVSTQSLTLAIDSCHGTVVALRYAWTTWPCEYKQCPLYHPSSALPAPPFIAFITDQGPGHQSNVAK
TCR-CD3 inh: inhibitors of human TCR-CD3 interaction, primary screen, biochemical, fluorescence, TAMRA-labeled TCR probe; actives 0.37% (n = 360,000); inhibition, % at 9.4 µM;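 further: recombinant mutant TCR 2C K166C tagged with TAMRA read by polarization; 0% = receptor in buffer alone and 100% = receptor with positive control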
ABHD4 inh: ABHD4 inhibitors, primary screen, biochemical, fluorescence polarization, mouse | purified mABHD4, FP-Rh probe fluorescence polarization | AID 720543, 2013 | inhibition, % at 8.92 µM | actives 0.54% (n = 370,000);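 active means inhibition exceeding the mean over every tested compound plus 3 SD, cut at about 30% in these data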;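 further: 0% = plate median of compound wells and 100% = S159A mutant with DMSO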
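Assay system: mABHD4 protein; medium: HEPES pH 7.0, NaCl, Pluronic buffer; dosing: 8.92 µM, single dose; schedule: 45 min + 60 min at 25 °C; signal: FP readout, ex 525 nm / em 598 nm; read-out: normalized percent inhibition of probe labeling; repeats: single replicate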
PRMT1 FP inh: PRMT1 methyltransferase inhibitors, primary screen, biochemical, fluorescence polarization | Protein arginine N-methyltransferase 1 (Homo sapiens), Q99873 | recombinant PRMT1, activity-based probe fluorescence polarization | inhibition, % at 2.79 µM | actives 1.3% (n = 370,000);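 active means inhibition above about 21% made by adding two undisclosed values, limit read from the data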
HTRA1 inh: HTRA1 serine protease inhibitors, primary screen, biochemical, fluorescence polarization, HTS; Q92743; recombinant HTRA1, FP-rhodamine activity-based probe; inhibition, % at 5.96 µM; actives 0.5% (n = 340,000); in the data active means inhibition above about 36%;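 further: 0% = enzyme with DMSO and 100% = wells lacking enzyme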
rCAG binder: binders of r(CAG) RNA repeats, primary screen, biochemical, fluorescence; r(CAG) RNA repeat, TO-PRO-1 dye displacement fluorescence; inhibition, % at 3 µM; actives 1.3% (n = 370,000);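 active means inhibition above the plate cutoff, the mean of all test compounds on that plate plus 3 SD, cut at about 35% in these data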;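 further: 0% = DMSO alone and 100% = 100 µM mitoxantrone as full dye displacement; higher means more dye released from RNA so lower well fluorescence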
BSA probe FL: compounds interfering with TAMRA-BSA probe, counter-screen for TCR-CD3 interaction inhibitor project, biochemical, fluorescence, TAMRA-labeled BSA. shares compounds with TCR-CD3 inh. TAMRA-labeled BSA probe fluorescence counterscreen. inhibition, % at 9.4 µM. actives 10% (n = 1,200). AID 652035, 2013; in the data active means inhibition above about 23%;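 further: 0% = buffer low control and 100% = reference high control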
TCR-CD3 conf: TCR-CD3 interaction inhibitors, retest, confirmation, biochemical, fluorescence, TAMRA-labeled TCR probe. AID 652036, 2013. inhibition, % at 9.4 µM. shares compounds with TCR-CD3 inh. actives 48% (n = 1,200). TAMRA-labeled TCR probe fluorescence binding assay
An asterisk follows results filed as active; . = no result given. Unless noted, no stated cut-off is given here; in the data, active means inhibition above about 19%; inactive means the rest.

SMILES | SIAE inh | TCR-CD3 inh | ABHD4 inh | PRMT1 FP inh | HTRA1 inh | rCAG binder | BSA probe FL | TCR-CD3 conf
Cc1cc(C)cc(N(CC(=O)Nc2ccc(-c3nc4ccc(C)cc4s3)cc2)S(C)(=O)=O)c1 | -4 | 49* | -10 | 1 | -25 | 17 | 19 | 32*
COCCNC(=O)c1ccc(N2CC3CC(C2)c2cccc(=O)n2C3)c(NC(=O)c2ccccc2Br)c1 (stereo not drawn) | -2 | 49* | -1 | 1 | -1 | -1 | 7 | 2
Cc1nn(CC(=O)NC(=O)NC2CCCC(C)C2C)c(=O)c(C#N)c1C (stereo not drawn) | 4 | 24* | -6 | 8 | -1 | 0 | -4 | -3
C/C(CC(=O)N1CCN(C=O)CC1)=N\NC(=O)c1ccc([N+](=O)[O-])cc1 | 10 | 5 | 5 | 4 | 5 | 2 | . | .
CN1C(=O)C(C(=O)Nc2ccccc2F)c2ccccc21 (stereo not drawn) | 1 | 19* | 6 | -3 | -1 | 6 | -2 | 1
Cc1ccc(/C=N/n2c(COc3ccccc3)n[nH]c2=S)cc1 | 14 | -5 | -3 | 12 | -7 | 29 | . | .
NS(=O)(=O)c1cccc(NC(=O)COC(=O)c2cc(-c3ccc(Cl)cc3)nc3ccccc23)c1 | -146 | 81* | -123 | -2 | -121 | 26 | 19 | 35*
C=CCc1cccc2cc(C(=O)NNC(=O)CC#N)c(=O)oc12 | 3 | 29* | -3 | -1 | 4 | 7 | 1 | 15
CCc1nnc(NS(=O)(=O)c2ccc(NC(=S)NC(=O)c3cccnc3)cc2)s1 | 3 | 7 | -3 | -1 | 1 | 18 | . | .
CN(C)[C@@H]1CCN(c2cccc3c2S(=O)(=O)N2CC[C@H](C2)O3)C1 | -5 | . | -2 | -3 | . | 2 | . | .
CC[C@@H]1C=C(C(=O)O)[C@H](c2ccc(Cl)cc2)N1S(=O)(=O)c1ccc(C)cc1 | 7 | -7 | 1 | -2 | 4 | 24 | . | .
C=CCN(CC#CCN(C)C(=O)c1cccn1C(=O)OC(C)(C)C)Cc1ccc(OC)cc1OC | -5 | . | -3 | 3 | . | -2 | . | .
CN(c1c2c(nc3ncnn13)CCCC2)C1CCCCC1 | -2 | . | 2 | -1 | . | -1 | . | .
O=C(NCC(c1cccs1)N1CCOCC1)c1ccc(Cl)c([N+](=O)[O-])c1 (stereo not drawn) | -1 | 0 | 4 | -3 | 4 | -4 | . | .
COc1ccccc1NC(=O)CSc1nc(O)cc(=O)n1-c1ccccc1OC | -7 | 2 | -22 | 3 | -14 | 40* | . | .
CS/C(N)=N/N=C/c1cc(Br)cc(Br)c1O | -2 | 35* | -3 | -3 | 20 | 20 | 14 | 36*
Cc1cc(NC(=O)/C=C/c2ccco2)ccc1NC(=O)c1ccccc1 | -4 | 0 | -13 | 9 | 4 | 5 | . | .
N#CCC[C@H]1CC[C@]2(CCCN(C(=O)C3CCCCC3)C2)O1 | -1 | . | 2 | -4 | . | 1 | . | .
COc1ccc(N(CC(=O)Nc2ccc(F)c(F)c2)S(=O)(=O)c2c(C)n[nH]c2C)cc1 | -8 | 28* | 0 | 0 | -13 | 3 | 0 | 3
CC(C)(C)OC(=O)NCCc1nnc(SCC(=O)Nc2cccc(Cl)c2)o1 | 10 | -4 | 2 | -1 | -8 | 2 | . | .
COC(=O)C1CN(Cc2cn(Cc3ccc(C)cc3)nn2)CCS(=O)(=O)N1Cc1ccc(Cl)cc1 (stereo not drawn) | 6 | . | -1 | -2 | . | 6 | . | .
COc1cc(OC)cc(C(=O)NNC(=O)c2cc3ccccc3cc2O)c1 | 10 | 26* | -8 | -1 | 9 | 30 | -11 | 19
COc1ccc(-c2cc(CNc3nc4cc(-c5ccccc5C)sc4c(=O)n3C)on2)cc1 | -51 | 30* | -20 | 1 | . | 10 | 8 | 12

Screens (PubChem BioAssay)
